PTK2B oligo ant = antagonists of human Pyk2 oligomerization; Q293 cells, Pyk2 FERM NanoBiT luminescence; hits give low values; z-score (the deposit names both 25 µM and 10 µM); actives 0.83% (n = 99,000);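 active = Z-score of -3 or lower, scaled per plate to the spread of control and sample wells; inactive = z-score above -3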;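 also: negative z-score means lost luminescence so less FERM oligomerization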
Target sequence (Q14289 whole entry, looked up): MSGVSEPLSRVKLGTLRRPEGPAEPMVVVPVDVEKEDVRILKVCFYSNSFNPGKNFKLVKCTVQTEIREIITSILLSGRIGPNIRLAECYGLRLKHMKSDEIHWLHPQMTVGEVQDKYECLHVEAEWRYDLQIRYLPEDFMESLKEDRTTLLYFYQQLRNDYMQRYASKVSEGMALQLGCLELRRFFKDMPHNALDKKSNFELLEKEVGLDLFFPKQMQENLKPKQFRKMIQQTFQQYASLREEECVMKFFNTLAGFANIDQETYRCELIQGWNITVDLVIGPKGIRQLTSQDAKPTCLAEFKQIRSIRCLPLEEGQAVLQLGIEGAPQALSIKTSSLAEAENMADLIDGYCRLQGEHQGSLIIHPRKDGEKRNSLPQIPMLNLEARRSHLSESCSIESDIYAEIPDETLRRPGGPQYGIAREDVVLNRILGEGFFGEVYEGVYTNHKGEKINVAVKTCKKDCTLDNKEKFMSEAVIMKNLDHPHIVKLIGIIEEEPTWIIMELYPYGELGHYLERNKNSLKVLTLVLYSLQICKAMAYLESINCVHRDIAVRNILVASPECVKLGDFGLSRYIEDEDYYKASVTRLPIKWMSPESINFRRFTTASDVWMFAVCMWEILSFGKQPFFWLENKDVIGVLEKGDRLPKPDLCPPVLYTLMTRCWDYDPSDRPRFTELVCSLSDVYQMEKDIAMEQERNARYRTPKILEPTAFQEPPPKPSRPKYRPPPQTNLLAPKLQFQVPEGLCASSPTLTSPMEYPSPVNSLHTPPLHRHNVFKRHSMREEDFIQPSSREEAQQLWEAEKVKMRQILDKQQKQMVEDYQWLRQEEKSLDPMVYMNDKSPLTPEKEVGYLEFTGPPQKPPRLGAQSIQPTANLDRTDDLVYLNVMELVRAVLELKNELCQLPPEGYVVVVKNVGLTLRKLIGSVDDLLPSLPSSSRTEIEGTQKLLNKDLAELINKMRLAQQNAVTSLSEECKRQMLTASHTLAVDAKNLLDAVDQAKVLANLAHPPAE
PostGolgi yeast = growth inhibition of a yeast mutant, post-Golgi transport screen. post-Golgi transport phenotypic cell assay. inhibition, % at 10 µM. actives 0.9% (n = 98,000). AID 739;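 also: yeast cells grown in 1536-well plates; yeast grown about 18 h at 30C before absorbance read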
Ecoli WT expand = blocks growth of wild type E. coli BW25113; OD600 absorbance; growth inhibition, % at 100 µM; actives 0.15% (n = 98,000); AID 710;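 active = growth inhibition above about 50% at one test dose, limit read from the data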;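 also: growth measured after 20 h incubation at 37 °C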
Cav32 inh = inhibitors of human Cav3.2 T-type calcium channel; O95180; Cav3.2-expressing cells, Fluo-4 calcium fluorescence FDSS; hits give low values; B-score at 10 µM; actives 4% (n = 100,000); AID 449739;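 active = single-dose well whose peak fluorescence ratio is a statistical outlier from its plate by either plate-standardised score or position-corrected B-score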
Ecoli tolC = growth inhibitors of E. coli BW25113 tolC mutant; growth inhibition, % at 10 µM (by protocol); actives 2.2% (n = 65,000); AID 573; OD615;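 active = growth inhibition at or above a cutoff equal to the mean over every tested compound plus 3 SD, cut at about 60% in these data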;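 also: growth measured after 20 h incubation at 37 °C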
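Assay system: tolC-deleted E. coli BW25113. Medium: kanamycin-containing LB broth (50 µg/mL). Dosing: 10 µM final, single dose. Timing: bacterial growth with compound for 20 h at 37 °C. Detection: A615 absorbance measurement. Read-out basis: growth inhibition in percent.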
PostGolgi ctrl = inhibits growth of the yeast control strain; inhibition, % at 10 µM; actives 5% (n = 98,000); efflux-deficient yeast background strain, growth absorbance A615, 16 h
* = called active by the depositor; nt = no result shown. Shown are actives, neighbours in structure and some others; about 8.7% of the full set was active somewhere. Rule as the data show it, unless noted: active = inhibition above about 30%; inactive = the rest.

SMILES	PTK2B oligo ant	PostGolgi yeast	Ecoli WT expand	Cav32 inh	Ecoli tolC	PostGolgi ctrl
Cc1occc(=O)c1OC(=O)Nc1ccccc1	-0.09	2.1	4.0	-0.281	4.4	-8.8
NC(=O)C1CCCN(C(=S)Nc2cccc3ccccc23)C1 (stereo not drawn)	-1.9	nt	nt	nt	nt	nt
CSCC[C@H](NC(=O)C1CCN(S(=O)(=O)c2ccc(C)cc2)CC1)C(=O)NCC1CCCO1 (stereo partly drawn)	-0.26	-4.4	-7.0	-0.286	-16.1	1.8
CC(=O)N1CCN=C1SCc1c(F)cccc1Cl	nt	3.2	6.0	0.0902	-3.0	32.0*
C/C(=N/NC(=O)c1cc2ccccc2cc1O)C1C(=O)c2ccccc2C1=O	-1.26	-11.0	-1.0	-5.91*	nt	2.9
CC(C)N1CC=C2C(C#N)=C(N)C(C#N)(C#N)[C@H](c3ccoc3)[C@H]2C1	nt	-0.8	0.0	-4.56*	nt	20.2
OC(COc1c(F)cc(Br)cc1F)CN1CCN(c2ccc(F)cc2)CC1 (stereo not drawn)	-0.02	32.7*	-7.0	nt	16.2	47.0*
N#Cc1c(N)nc(SCc2ccccn2)c(C#N)c1-c1cccs1	-3.81*	10.2	-5.0	0.448	8.1	54.1*
COc1ccc(-n2nc([N+](=O)[O-])c(=NCc3cccnc3)n2O)cc1	0.21	nt	nt	nt	nt	nt
Cc1ccc(NC(=O)C2(NC(=O)c3cccc(N4C(=O)CSC4c4ccccc4)c3)CCCCC2)cc1 (stereo not drawn)	-0.9	-8.7	-2.0	-6.93*	nt	2.6
COC(=O)c1ccc(NC(=O)CSc2nnc(C(C)NC(=O)c3ccccc3Cl)n2C)cc1 (stereo not drawn)	0.66	5.1	-3.0	0.991	nt	28.2
Clc1ccc(C2=Nn3c(nnc3-c3n[nH]c4c3CCC4)SC2)cc1Cl	-2.14	14.2	11.0	-3.43	99.2*	38.4*
Oc1ccc(CNCC2COc3ccccc3O2)cc1 (stereo not drawn)	-0.88	-4.8	6.0	0.147	nt	-4.2
Cc1cccc(-c2nc(CS(=O)CC(=O)NCCCSC3CCCCC3)c(C)o2)c1 (stereo not drawn)	0.46	6.8	-16.0	-7.13*	72.7*	15.7
CC(C)(C)n1nc(-c2ccc(F)cc2)c2c(N)ncnc21	0.77	-16.4	-3.0	-0.111	nt	56.8*
Cc1cc(NC(=O)CCC(=O)N(CC(=O)NC2CCCC2)c2ccc3c(c2)OCCO3)no1	0.43	-0.8	0.0	-0.0159	-13.7	-3.3
COc1cc(C)c(C(C)C)cc1S(=O)(=O)NCCCn1ccnc1	0.25	18.4	9.0	0.131	15.9	-1.5
O=S(=O)(Nc1nc2ccccc2s1)c1ccc(Cl)s1	-1.74	8.1	9.0	-5.08*	nt	30.7*
CCc1ccc2c(COC(=O)c3n[nH]c4ccccc34)cc(=O)oc2c1	-0.77	-4.0	-2.0	-0.0185	21.2	37.3*
O=c1ccn(-c2cccc(C(F)(F)F)c2)nc1-c1ccn(-c2cccc(Cl)c2)n1	-1.36	10.4	-7.0	-5.69*	nt	49.7*
CCOc1ccccc1N1CCN(C(=O)c2cc3c(s2)CCC3)CC1	-0.2	16.8	4.0	-0.765	19.5	40.4*
O=C(CSc1nc2ccccc2o1)Nc1ccc(N2CCOCC2)c(Cl)c1	0.31	-5.7	29.0	-3.76*	45.7	0.6
CCCCC1C(C#N)=C(C)NC2=C1C(=O)CC(C)(C)C2 (stereo not drawn)	-0.88	-1.0	1.0	3.12	nt	8.0
CCc1cccc(NC2c3ccccc3C(=O)N2c2ccc(C)cn2)c1 (stereo not drawn)	nt	1.3	-23.0	-4.43*	33.9	23.6
CCOC(=O)C1CCCN(CCC(=O)Nc2ccccc2)C1 (stereo not drawn)	0.39	9.8	0.0	1.96	nt	-3.6
SMILES	PTK2B oligo ant	PostGolgi yeast	Ecoli WT expand	Cav32 inh	Ecoli tolC	PostGolgi ctrl
C=CC1CN(C(=O)OCC(Cl)(Cl)Cl)C2CC3c4ccc(OC)cc4NC3C3CC1C2CO3 (stereo not drawn)	nt	nt	nt	-0.64	nt	nt
Cc1ccc2cc(CN(Cc3ccco3)C(=O)NC3CCCCC3)c(=O)[nH]c2c1C	-1.47	nt	nt	-4.36*	nt	nt
CCOc1ccccc1N1CCN(C(=O)Nc2ccc(F)c(Cl)c2)CC1	-0.51	-0.5	10.0	-4.06*	96.0*	17.2
O=C(CCSc1ccc(Cl)cc1)NC1CCCCC1	nt	0.3	5.0	nt	nt	5.7
COCCNC(=O)CN(C(=O)Cn1nnc2ccccc21)c1ccc(F)c(Cl)c1	0.74	3.4	0.0	0.96	-3.4	6.9
Clc1ccccc1CSc1cc2c(nn1)-c1ccccc1CC2	0.52	1.1	-21.0	nt	nt	0.1
O=C(NCc1cccs1)c1cc(C2CC2)on1	nt	-6.1	3.0	0.691	nt	1.7
Cc1cc2c(n1-c1ccc(Br)cc1)CC(C)(C)CC2=O	-0.08	0.3	4.0	nt	nt	40.0*
COc1ccccc1N1CCN(CC(=O)c2c(C)n(C)c3ccccc23)CC1	0.42	5.1	4.0	0.156	37.1	7.4
O=C(CN1CCN(S(=O)(=O)c2ccc(F)cc2)CC1)Nc1cc(C(F)(F)F)ccc1Cl	0.6	-8.8	-5.0	0.504	10.0	8.8
Cn1c(=O)c2c(nc(SCC(=O)N3CCc4ccccc43)n2Cc2ccccc2)n(C)c1=O	nt	nt	nt	nt	6.8	nt
CCn1c(CNc2ccc(Cl)cc2)nnc1SCc1ccccc1	0.54	98.8*	7.0	-8.49*	nt	92.5*
O=c1c(-c2nc3ccccc3s2)cccn1Cc1ccc(Cl)c(Cl)c1	-0.62	-9.7	-15.0	nt	nt	35.9*
Cc1cc2c(N)cccc2nn1	-0.58	-2.7	5.0	0.341	-13.9	1.9
COC(=O)CSc1nnc(CNC(=O)c2ccco2)n1-c1ccc(F)cc1	1.73	-1.9	5.0	0.306	-24.7	0.1
NS(=O)(=O)c1ccc(S(=O)(=O)N2CCCC2)cc1	0.15	2.9	4.0	-0.456	nt	-4.3
CC(=O)NS(=O)(=O)c1ccc(NC(=O)NC2CCCCC2)cc1	0.52	-1.6	-10.0	-0.0657	nt	9.7
O=C(c1ccco1)N1CCN(CC(O)Cn2c3ccccc3c3ccccc32)CC1 (stereo not drawn)	0.76	1.6	1.0	-4.84*	7.9	13.8
COCCOC(=O)C1=C(C)NC(=O)NC1c1cn(-c2ccccc2)nc1-c1cccs1 (stereo not drawn)	-0.83	-9.9	2.0	-1.04	6.7	-6.5
Nc1nc(SCc2ccc(Cl)cc2)ns1	-0.23	-2.0	24.0	-3.05	22.9	43.8*
O=C(NCc1ccc2[nH]c3c(c2c1)CCCC3)N1CCOCC1	nt	21.3	1.0	-0.462	-7.2	30.1*
CCOC(=O)c1oc2cc(O)c(CC)cc2c(=O)c1-c1ccc2c(c1)OCCO2	nt	-6.4	-4.0	-0.101	27.0	30.1*
CN(c1nc2c(c(=O)n(C)c(=O)n2C)n1CC(=O)c1ccccc1)C1CCCCC1	-0.43	3.9	7.0	-0.767	25.4	22.2
Cc1cc(C)cc(NS(=O)(=O)c2ccc(NC(=S)NC(=O)c3cccs3)cc2)c1	-0.27	nt	nt	nt	nt	nt
